ChEMBL document CHEMBL3217724, “Synthesis and evaluation of a series of benzothiophene acrylonitrile analogs as anticancer agents” (Medchemcomm, 2013)

What was measured:
Format in all cases: functional
[1] = system: Malme-3M; test: Growth inhibition of human MALME-3M cells
In short: (§1)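 NCI 60-human-cancer-cell-line panel, five-dose screen after a preliminary screen. GI50 is the molar concentration giving 50% growth inhibition.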

[2] = Growth inhibition of human HCC2998 cells; conditions: HCC 2998; in short: as §1
[3] = system: A549; test: Growth inhibition of human A549 cells; in short: as §1
[4] = system: T47D; test: Growth inhibition of human T47D cells
In short: (§2)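 NCI 60-cell-line panel, five-dose screen; GI50 is the molar concentration giving 50% growth inhibition.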

[5] = system: M14; test: Growth inhibition of human M14 cells; in short: as §1
[6] = system: HL-60(TB); test: Growth inhibition of human HL-60(TB) cells; in short: as §1
[7] = system: RPMI-8226; test: Growth inhibition of human RPMI8226 cells; in short: as §1
[8] = Growth inhibition of human MOLT4 cells; conditions: MOLT-4; in short: as §1
[9] = Growth inhibition of human OVCAR4 cells; conditions: OVCAR-4; in short: as §1
[10] = Growth inhibition of human BT549 cells; conditions: BT-549; in short: as §1
[11] = Growth inhibition of human NCI-ADR-RES cells; in short: as §1
[12] = system: DU-145; test: Growth inhibition of human DU145 cells; in short: as §1
[13] = system: NCI-H460; test: Growth inhibition of human NCI-H460 cells; in short: as §1
[14] = system: COLO 205; test: Growth inhibition of human COLO205 cells; in short: as §1
[15] = system: IGROV-1; test: Growth inhibition of human IGROV1 cells; in short: as §1
[16] = Growth inhibition of human Hs578T cells; conditions: Hs-578T; in short: as §1
[17] = Growth inhibition of human UACC257 cells; conditions: UACC-257; in short: as §2
[18] = Growth inhibition of human UO31 cells; conditions: UO-31; in short: as §2
[19] = Growth inhibition of human UACC62 cells; conditions: UACC-62; in short: as §2
[20] = Growth inhibition of human LOXIMVI cells; conditions: LOX IMVI; in short: as §1
[21] = system: 786-0; test: Growth inhibition of human 786-0 cells; in short: as §1
[22] = system: SN12C; test: Growth inhibition of human SN12C cells; in short: as §2
[23] = system: SK-MEL-2; test: Growth inhibition of human SK-MEL-2 cells; in short: as §1
[24] = Growth inhibition of human EKVX cells; in short: as §1
[25] = system: MCF7; test: Growth inhibition of human MCF7 cells; in short: as §1
[26] = Growth inhibition of human OVCAR8 cells; conditions: OVCAR-8; in short: as §1
[27] = system: SK-MEL-28; test: Growth inhibition of human SK-MEL-28 cells; in short: as §1
[28] = Growth inhibition of human OVCAR3 cells; conditions: OVCAR-3; in short: as §1
[29] = system: NCI-H23; test: Growth inhibition of human NCI-H23 cells; in short: as §1
[30] = Growth inhibition of human SF295 cells; conditions: SF-295; in short: as §1
[31] = system: HT-29; test: Growth inhibition of human HT-29 cells; in short: as §1
[32] = system: NCI-H322M; test: Growth inhibition of human NCI-H322M cells; in short: as §1
[33] = system: SK-MEL-5; test: Growth inhibition of human SK-MEL-5 cells; in short: as §1
[34] = system: SNB-75; test: Growth inhibition of human SNB75 cells; in short: as §2
[35] = system: HCT-116; test: Growth inhibition of human HCT116 cells; in short: as §1
[36] = system: SNB-19; test: Growth inhibition of human SNB19 cells; in short: as §2
[37] = Growth inhibition of human HOP92 cells; conditions: HOP-92; in short: as §1
[38] = system: CAKI-1; test: Growth inhibition of human Caki1 cells; in short: as §1
[39] = system: KM12; test: Growth inhibition of human KM12 cells; in short: as §1
[40] = system: NCI-H522; test: Growth inhibition of human NCI-H522 cells; in short: as §1
[41] = system: SF-268; test: Growth inhibition of human SF268 cells; in short: as §1
[42] = system: ACHN; test: Growth inhibition of human ACHN cells; in short: as §1
[43] = system: SK-OV-3; test: Growth inhibition of human SKOV3 cells; in short: as §2
[44] = system: SW-620; test: Growth inhibition of human SW620 cells; in short: as §2
[45] = system: CCRF-CEM; test: Growth inhibition of human CCRF-CEM cells; in short: as §1
[46] = system: NCI-H226; test: Growth inhibition of human NCI-H226 cells; in short: as §1
[47] = system: SR; test: Growth inhibition of human SR cells; in short: as §2
[48] = system: MDA-MB-231; test: Growth inhibition of human MDA-MB-231 cells; in short: as §1
[49] = system: HOP-62; test: Growth inhibition of human HOP62 cells; in short: as §1
[50] = Growth inhibition of human SF539 cells; conditions: SF-539; in short: as §1
[51] = system: K562; test: Growth inhibition of human K562 cells; in short: as §1
[52] = system: TK-10; test: Growth inhibition of human TK10 cells; in short: as §2
[53] = system: MDA-MB-435; test: Growth inhibition of human MDA-MB-435 cells; in short: as §1
[54] = system: U-251; test: Growth inhibition of human U251 cells; in short: as §2
[55] = Growth inhibition of human OVCAR5 cells; conditions: OVCAR-5; in short: as §1
[56] = system: PC-3; test: Growth inhibition of human PC3 cells; in short: as §1
[57] = Growth inhibition of human HCT15 cells; conditions: HCT-15; in short: as §1
[58] = Growth inhibition of human RXF393 cells; conditions: RXF 393; in short: as §1
[59] = system: A498; test: Growth inhibition of human A498 cells; in short: as §1

Question: Which results are given for `COc1ccc(/C(C#N)=C/c2cc3ccccc3s2)cc1OC`?
Answer: GI50 [1]: > 100 nM; GI50 [2]: 66.5 nM; GI50 [3]: 70 nM; GI50 [4]: > 100 nM; GI50 [5]: 61.1 nM; GI50 [6]: 22.2 nM; GI50 [7]: 29.8 nM; GI50 [8]: 53.5 nM; GI50 [9]: > 100 nM; GI50 [10]: 28.3 nM; GI50 [11]: 10.5 nM; GI50 [12]: 36.6 nM; GI50 [13]: 35.4 nM; GI50 [14]: 36.1 nM; GI50 [15]: 61.8 nM; GI50 [16]: 30 nM; GI50 [17]: > 100 nM; GI50 [18]: 18.7 nM; GI50 [19]: 45.9 nM; GI50 [20]: 60.7 nM; GI50 [21]: 33.7 nM; GI50 [22]: 13.6 nM; GI50 [23]: > 100 nM; GI50 [24]: 90.8 nM; GI50 [25]: 47.8 nM; GI50 [26]: 25.1 nM; GI50 [27]: > 100 nM; GI50 [28]: 22 nM; GI50 [29]: 57.9 nM; GI50 [30]: 10 nM; GI50 [31]: 31.8 nM; GI50 [32]: 31.5 nM; GI50 [33]: 21 nM; GI50 [34]: 13.7 nM; GI50 [35]: 41.1 nM; GI50 [36]: 44.4 nM; GI50 [37]: > 100 nM; GI50 [38]: 82.7 nM; GI50 [39]: 10 nM; GI50 [40]: 10 nM; GI50 [41]: 45.2 nM; GI50 [42]: 85.4 nM; GI50 [43]: 63.4 nM; GI50 [44]: 24.2 nM; GI50 [45]: 28.6 nM; GI50 [46]: > 100 nM; GI50 [47]: 10 nM; GI50 [48]: 26.9 nM; GI50 [49]: 47 nM; GI50 [50]: 10.6 nM; GI50 [51]: 35.4 nM; GI50 [52]: 45.2 nM; GI50 [53]: 10 nM; GI50 [54]: 64 nM; GI50 [55]: 50 nM; GI50 [56]: 29.7 nM; GI50 [57]: 48.2 nM; GI50 [58]: 90.9 nM; GI50 [59]: 26.6 nM
